Test [1] is filed under the species Rattus norvegicus. Description: Compound was evaluated for the stimulation of rat retinal adenylate cyclase at 10.0 uM dose. The class given is functional. An outline of the steps: (§1)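 Retinal homogenate, […], incubated 20 min at 30 °C. Stopped with SDS/ATP/cAMP plus [3H]cAMP recovery tracer and 2 min at 85 °C. [32P]cAMP isolated by Salomon column chromatography.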

The species named for test [2] is Rattus norvegicus. Briefly: Compound was evaluated for the stimulation of rat retinal adenylate cyclase at 1.0 uM dose. Format: functional. An outline of the steps: as §1
The species entered for test [3] is Rattus norvegicus. Briefly: Compound was evaluated for the stimulation of rat retinal adenylate cyclase at 100.0 uM dose. Format: functional. An outline of the steps: as §1
The species entered for test [4] is Rattus norvegicus. Description: Compound was evaluated for the stimulation of rat retinal adenylate cyclase at 0.1 uM dose. Format: functional. Put shortly:
as §1

Test [5] is filed under the species Rattus norvegicus. Briefly: Compound was evaluated for the stimulation of rat retinal adenylate cyclase by effect of its alkyl length at 100.0 uM dose. The class given is functional. Put shortly:
as §1

Test [6] is filed under the species Rattus norvegicus. Briefly: Compound was evaluated for the stimulation of rat retinal adenylate cyclase by effect of its alkyl length at 0.1 uM dose. Format: functional. An outline of the steps: as §1
For test [7], the species on record is Rattus norvegicus. Description: Compound was evaluated for the stimulation of rat retinal adenylate cyclase by effect of its alkyl length at 1.0 uM dose. Format: functional. Put shortly: as §1
The species entered for test [8] is Rattus norvegicus. Briefly: Compound was evaluated for the stimulation of rat retinal adenylate cyclase by effect of its alkyl length at 10.0 uM dose. Format: functional. Put shortly:
as §1

For the next test, the species on record is Canis familiaris. Briefly: Compound was evaluated for the stimulation of canine renal artery; Inactive. The class given is functional, organism-based. The conditions noted are these: Canis lupus familiaris.

The source made the active and inactive calls. The rule behind the calls is not given here.

With `NCCc1ccc(O)c(O)c1` [DOPAMINE], the Stimulation is reported as 209.8% in the test listed under Rattus norvegicus [1], 116.2% in the test listed under Rattus norvegicus [2], 295.3% in the test listed under Rattus norvegicus [3] and 25.7% in the test filed under Rattus norvegicus [4].
Turning to `Oc1ccc(C2CNCc3ccccc32)cc1O` (stereo not given), the Stimulation in the test listed under Rattus norvegicus [1] amounted to 152.7%; in the test filed under Rattus norvegicus [2], 89.6%; in the test filed under Rattus norvegicus [5] it was 288.8%; in the test listed under Rattus norvegicus [6], 11.5%; in the test listed under Rattus norvegicus [7], 87.7%; in the test filed under Rattus norvegicus [3], 198.8%. For the same compound, the Stimulation came out at 188% in the test listed under Rattus norvegicus [8] and 23.6% in the test listed under Rattus norvegicus [4].
`Oc1cccc(C2CNCc3ccccc32)c1` (stereo not given): the figures for the Stimulation in the test filed under Rattus norvegicus [1], in the test listed under Rattus norvegicus [2] and in the test listed under Rattus norvegicus [3] were 47%, 21% and 81%, respectively. Also, the result in the test filed under Canis familiaris was inactive.
In the case of `Oc1ccc(C2CNCc3sccc32)cc1O` (stereo not given), the Stimulation in the test listed under Rattus norvegicus [1] was found to be 188.6%; in the test listed under Rattus norvegicus [2] it was 160.2%; in the test listed under Rattus norvegicus [3], 207%; in the test listed under Rattus norvegicus [4], 70.4%.
Consider `CCCN1Cc2ccccc2C(c2ccc(O)c(O)c2)C1` (stereo not given), for which the Stimulation in the test listed under Rattus norvegicus [5] was 46.4%; in the test listed under Rattus norvegicus [7], -7.7%; in the test filed under Rattus norvegicus [8] it was 11.8%.
With `CN1Cc2ccccc2C(c2ccc(O)c(O)c2)C1` (stereo not given), the Stimulation in the test listed under Rattus norvegicus [5] is 144.9%; in the test filed under Rattus norvegicus [6], -1.7%; in the test listed under Rattus norvegicus [7] it was 46.5%; in the test filed under Rattus norvegicus [8], 122.6%.
In the case of `CCN1Cc2ccccc2C(c2ccc(O)c(O)c2)C1` (stereo not given), the Stimulation in the test listed under Rattus norvegicus [5] is 94.1%; in the test filed under Rattus norvegicus [6] it was -8.8%; in the test listed under Rattus norvegicus [7], -1%; in the test listed under Rattus norvegicus [8], 42.7%.
Turning to `Oc1ccc(C2CNCCc3c2cc(O)c(O)c3Cl)cc1` (stereo not given) [FENOLDOPAM], the Stimulation was 201.4% in the test listed under Rattus norvegicus [1], 176% in the test filed under Rattus norvegicus [2], 246% in the test listed under Rattus norvegicus [3] and 165.1% in the test filed under Rattus norvegicus [4].

(Values after ChEMBL document CHEMBL1123933, “Specific dopamine D-1 and DA1 properties of 4-(mono- and -dihydroxyphenyl)-1,2,3,4-tetrahydroisoquinoline and its tetrahydrothieno[2,3-c]pyridine analogue” (1987).)
